Results published in ChEMBL document CHEMBL1131335, “Modulation of receptor and receptor subtype affinities using diastereomeric and enantiomeric monosaccharide scaffolds as a means to structural and biological diversity. A new route to ether synthesis” (J Med Chem, 1998).
Blank lines part the entries; values can stand above or below the compound they belong to.

Tests used:
Substance-P receptor [1] = target: T1, Substance-P receptor (Homo sapiens, UniProt P25103); assay: Binding affinity was measured for Tachykinin receptor 1; Did not bind
T1 sequence (P25103 whole entry): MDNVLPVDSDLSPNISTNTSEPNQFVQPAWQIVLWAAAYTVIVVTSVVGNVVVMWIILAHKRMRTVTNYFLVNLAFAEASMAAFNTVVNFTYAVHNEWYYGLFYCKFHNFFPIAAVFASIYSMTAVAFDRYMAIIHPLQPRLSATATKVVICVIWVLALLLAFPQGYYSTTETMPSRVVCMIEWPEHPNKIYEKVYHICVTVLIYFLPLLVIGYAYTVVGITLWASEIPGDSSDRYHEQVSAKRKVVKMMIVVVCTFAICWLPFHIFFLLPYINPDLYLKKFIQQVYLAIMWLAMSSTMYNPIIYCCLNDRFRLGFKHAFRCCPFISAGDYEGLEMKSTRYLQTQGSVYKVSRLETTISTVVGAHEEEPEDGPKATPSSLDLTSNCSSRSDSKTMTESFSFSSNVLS

Somatostatin receptor = assay: Binding affinity was measured for SRIF receptor on AtT-20 mouse pituitary cells; type: cell-based; details: pituitary gland cell
Substance-P receptor [2] = target: T1, Substance-P receptor; assay: Binding affinity was measured for Tachykinin receptor 1
[3] = target: Somatostatin receptor type 4 (Homo sapiens, UniProt P31391); assay: Binding affinity for human receptor subtype hSSTR4.
Somatostatin receptor type 4, sequence (P31391 whole entry): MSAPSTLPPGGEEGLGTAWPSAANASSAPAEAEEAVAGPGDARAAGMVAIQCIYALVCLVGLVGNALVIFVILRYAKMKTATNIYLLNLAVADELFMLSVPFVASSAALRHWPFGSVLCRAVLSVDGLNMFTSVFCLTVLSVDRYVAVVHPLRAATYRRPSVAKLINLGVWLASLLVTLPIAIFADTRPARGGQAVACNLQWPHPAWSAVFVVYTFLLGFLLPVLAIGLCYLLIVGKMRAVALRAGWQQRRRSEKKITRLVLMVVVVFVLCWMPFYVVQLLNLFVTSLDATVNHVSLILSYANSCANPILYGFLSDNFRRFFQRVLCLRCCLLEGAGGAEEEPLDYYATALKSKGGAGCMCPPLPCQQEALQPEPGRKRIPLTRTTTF
Summary of the method: (§1)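 Radioligand competition on membranes from CHO-K1 cells expressing hSSTR1–5, in 50 mM Tris-HCl pH 7.8 with 1 mM EGTA, 5 mM MgCl2 and protease inhibitors (leupeptin, pepstatin, bacitracin, aprotinin). Tracer was [125I-Tyr11]SRIF-14 at 0.1 nM final. Compounds ran 0.01–10,000 nM as seven-point full-log titrations, in triplicate, in at least two separate experiments. Incubation was 45 min at room temperature, then filtration onto PEI-pretreated GF/C filters and scintillation counting.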

[4] = target: Somatostatin receptor type 3 (Homo sapiens, UniProt P32745); assay: Binding affinity for human receptor subtype hSSTR3.; summary of the method: as §1
Somatostatin receptor type 3, sequence (P32745 whole entry): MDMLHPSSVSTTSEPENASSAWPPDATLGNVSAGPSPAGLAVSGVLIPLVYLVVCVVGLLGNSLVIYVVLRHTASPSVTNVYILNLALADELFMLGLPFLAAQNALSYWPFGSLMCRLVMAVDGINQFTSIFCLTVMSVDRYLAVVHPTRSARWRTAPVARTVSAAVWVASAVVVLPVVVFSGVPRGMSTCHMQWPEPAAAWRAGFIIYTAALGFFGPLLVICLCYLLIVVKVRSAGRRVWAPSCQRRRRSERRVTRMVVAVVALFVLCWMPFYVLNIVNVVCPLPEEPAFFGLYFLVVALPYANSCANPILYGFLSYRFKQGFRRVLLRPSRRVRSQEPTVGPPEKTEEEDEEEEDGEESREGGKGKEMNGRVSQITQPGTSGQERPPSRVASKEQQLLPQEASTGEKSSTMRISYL

[5] = target: Somatostatin receptor type 2 (Homo sapiens, UniProt P30874); assay: Binding affinity for human receptor subtype hSSTR2
Somatostatin receptor type 2, sequence (P30874 whole entry): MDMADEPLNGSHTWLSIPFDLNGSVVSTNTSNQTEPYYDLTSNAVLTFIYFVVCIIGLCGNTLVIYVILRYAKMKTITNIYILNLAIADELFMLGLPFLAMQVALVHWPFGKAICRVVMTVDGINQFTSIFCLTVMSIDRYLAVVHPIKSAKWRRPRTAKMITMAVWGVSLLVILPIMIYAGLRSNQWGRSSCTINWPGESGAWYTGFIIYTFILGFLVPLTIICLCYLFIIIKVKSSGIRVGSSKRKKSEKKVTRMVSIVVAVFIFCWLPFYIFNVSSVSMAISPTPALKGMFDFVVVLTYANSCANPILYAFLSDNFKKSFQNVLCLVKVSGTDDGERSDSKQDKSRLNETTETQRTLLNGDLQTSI
Summary of the method: as §1, with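 “aprotinin).” for “aprotinin). Tracer was [125I-Tyr11]SRIF-14 at 0.1 nM final.”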

[6] = target: T2, Somatostatin receptor type 5 (Homo sapiens, UniProt P35346); assay: Binding affinity for human receptor subtype hSSTR5.
T2 sequence (P35346 whole entry): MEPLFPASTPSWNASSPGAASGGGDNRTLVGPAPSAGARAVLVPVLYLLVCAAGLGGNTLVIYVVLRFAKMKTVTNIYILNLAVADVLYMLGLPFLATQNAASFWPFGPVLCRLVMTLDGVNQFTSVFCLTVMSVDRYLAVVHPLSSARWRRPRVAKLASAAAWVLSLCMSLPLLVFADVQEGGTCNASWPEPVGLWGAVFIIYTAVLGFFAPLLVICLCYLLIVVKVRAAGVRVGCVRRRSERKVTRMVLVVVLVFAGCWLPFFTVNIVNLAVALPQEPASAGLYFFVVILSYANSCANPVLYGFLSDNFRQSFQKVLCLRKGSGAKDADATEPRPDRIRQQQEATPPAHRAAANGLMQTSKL
Summary of the method: as §1, with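 “aprotinin).” for “aprotinin). Tracer was [125I-Tyr11]SRIF-14 at 0.1 nM final.”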

[7] = target: Somatostatin receptor type 1 (Homo sapiens, UniProt P30872); assay: Binding affinity for human receptor subtype hSSTR1
Somatostatin receptor type 1, sequence (P30872 whole entry): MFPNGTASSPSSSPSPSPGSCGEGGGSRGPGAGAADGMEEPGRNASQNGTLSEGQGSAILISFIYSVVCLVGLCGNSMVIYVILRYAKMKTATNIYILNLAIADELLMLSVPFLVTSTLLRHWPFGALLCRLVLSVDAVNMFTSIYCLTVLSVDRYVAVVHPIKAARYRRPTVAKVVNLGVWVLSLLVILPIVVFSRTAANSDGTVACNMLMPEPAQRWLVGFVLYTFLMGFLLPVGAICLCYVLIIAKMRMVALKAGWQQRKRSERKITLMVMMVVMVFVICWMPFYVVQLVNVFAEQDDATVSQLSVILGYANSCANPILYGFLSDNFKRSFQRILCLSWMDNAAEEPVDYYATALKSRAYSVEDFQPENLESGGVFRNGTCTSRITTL
Summary of the method: as §1, with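 “aprotinin).” for “aprotinin). Tracer was [125I-Tyr11]SRIF-14 at 0.1 nM final.”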

[8] = target: T2, Somatostatin receptor type 5; assay: Binding affinity for human receptor subtype hSSTR5.; Did not bind; summary of the method: as §1

Structure (SMILES): NCCCCCOC[C@H]1O[C@@H](OCCc2c[nH]c3ccccc23)[C@H](OCc2ccccc2)C[C@@H]1OCc1ccccc1
IC50 (Somatostatin receptor): 8.4 µM

Structure (SMILES): OCCCCCNC[C@H]1O[C@@H](OCCc2c[nH]c3ccccc23)[C@H](OCc2ccccc2)[C@@H](OCc2ccccc2)[C@@H]1OCc1ccccc1
IC50 (Somatostatin receptor): 14 µM

Structure (SMILES): NCCCCCNC[C@H]1O[C@@H](OCCc2c[nH]c3ccccc23)[C@H](OCc2ccccc2)[C@@H](OCc2ccccc2)[C@@H]1OCc1ccccc1
Ki [3]: 500 nM | Ki [4]: 600 nM | IC50 (Somatostatin receptor): 13 µM | Ki [5]: 600 nM | Ki [6]: 1300 nM | Ki [7]: 2100 nM

Structure (SMILES): NCCCCCCOC[C@H]1O[C@@H](OCCc2c[nH]c3ccccc23)[C@H](OCc2ccccc2)C[C@@H]1OCc1ccccc1
IC50 (Somatostatin receptor): 7 µM

Structure (SMILES): NCCCCCOC[C@@H]1O[C@H](OCCc2c[nH]c3ccccc23)[C@H](OCc2c[nH]cn2)[C@H](OCc2ccccc2)[C@H]1OCc1ccccc1
Ki [8]: Not Active

Structure (SMILES): NCCCCCOC[C@H]1O[C@@H](CCc2c[nH]c3ccccc23)[C@H](OCc2ccccc2)[C@@H](OCc2ccccc2)[C@@H]1OCc1ccccc1
IC50 (Somatostatin receptor): 22 µM

Structure (SMILES): NCCCCCOC[C@H]1O[C@@H](OCCc2c[nH]c3ccccc23)[C@H](OCc2c[nH]cn2)C[C@@H]1OCc1ccccc1
IC50 (Somatostatin receptor): 4.1 µM

Structure (SMILES): CO[C@@H]1O[C@H](COCCCCCN)[C@@H](OCc2ccccc2)[C@H](OCc2c[nH]cn2)[C@H]1OCc1ccccc1
IC50 (Somatostatin receptor): 5.6 µM

Structure (SMILES): CO[C@@H]1O[C@H](COCCCCCN)[C@@H](OCc2ccccc2)[C@H](OCc2ccccc2)[C@H]1OCc1ccccc1
IC50 (Somatostatin receptor): 5.9 µM

Structure (SMILES): OCCCCCCNC[C@H]1O[C@@H](OCCc2c[nH]c3ccccc23)[C@H](OCc2ccccc2)C[C@@H]1OCc1ccccc1
IC50 (Somatostatin receptor): 5.1 µM

Structure (SMILES): C[C@@H](O)[C@@H]1NC(=O)[C@H](Cc2ccc(F)cc2)NC(=O)[C@@H](Cc2c[nH]c3ccccc23)NC(=O)[C@H](Cc2ccc3ccccc3c2)NC(=O)[C@@H]2CCCN2C(=O)[C@H](Cc2ccccc2)NC1=O
IC50 (Substance-P receptor [2]): 65 nM

Continued, values first:

IC50 (Substance-P receptor [1]): Not Active
Structure (SMILES): CC(=O)NCCCCCOC[C@H]1O[C@@H](OCCc2c[nH]c3ccccc23)[C@H](OCc2ccc3ccccc3c2)[C@@H](OCc2ccccc2)[C@@H]1OCc1ccccc1

IC50 (Substance-P receptor [2]): 209 nM
Structure (SMILES): CC(=O)NCCCCCOC[C@H]1O[C@@H](OCCc2c[nH]c3ccccc23)[C@H](OCc2ccc(F)cc2)[C@@H](OCc2ccccc2)[C@@H]1OCc1ccccc1

IC50 (Substance-P receptor [1]): Not Active
Structure (SMILES): Fc1ccc(COC[C@H]2O[C@@H](OCCc3c[nH]c4ccccc34)[C@H](OCc3ccc4ccccc4c3)[C@@H](OCc3ccccc3)[C@@H]2OCc2ccccc2)cc1

IC50 (Substance-P receptor [1]): Not Active
Structure (SMILES): Fc1ccc(CO[C@H]2[C@H](OCCc3c[nH]c4ccccc34)O[C@H](COCc3ccc4ccccc4c3)[C@@H](OCc3ccccc3)[C@@H]2OCc2ccccc2)cc1

IC50 (Substance-P receptor [1]): Not Active
Structure (SMILES): Fc1ccc(OC[C@H]2O[C@@H](OCCc3c[nH]c4ccccc34)[C@H](OCc3ccc4ccccc4c3)[C@@H](OCc3ccccc3)[C@@H]2OCc2ccccc2)cc1
